Assay results as given in ChEMBL document CHEMBL4325909, “Synthesis and evaluation of chalcone analogues containing a 4-oxoquinazolin-2-yl group as potential anti-tumor agents” (Eur J Med Chem, 2019).
Activity calls are given as the source filed them. The calls are words filed in the database; no cut-off is given here.

Experiments:
HCT-116 [1] = experiment: Induction of apoptosis in human HCT116 cells after 12 hrs by annexin V-FITC/propidium iodide staining-based flow cytometry method; type: functional, cell-based
MCF-10A [2] = experiment: Induction of apoptosis in human MCF10A cells after 12 hrs by annexin V-FITC/propidium iodide staining-based flow cytometry method; type: cell-based
Outline: (§1)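 Cells were stained with Annexin V-FITC/PI and gated by flow cytometry into live, early apoptotic, late apoptotic and necrotic quadrants. Apoptotic fraction is early plus late, mean ± SD of three independent experiments.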

HCT-116 [3] = experiment: Induction of apoptosis in human HCT116 cells assessed as early apoptotic cells at 1 uM after 12 hrs by annexin V-FITC/propidium iodide staining-based flow cytometry method (reference value: 3.8%); type: functional
HCT-116 [4] = experiment: Induction of apoptosis in human HCT116 cells assessed as late apoptotic cells at 1 uM after 12 hrs by annexin V-FITC/propidium iodide staining-based flow cytometry method (reference value: 5.4%); type: functional
HCT-116 [5] = experiment: Induction of apoptosis in human HCT116 cells assessed as necrotic cells at 1 uM after 12 hrs by annexin V-FITC/propidium iodide staining-based flow cytometry method (reference value: 4.8%); type: functional
HCT-116 [6] = experiment: Induction of apoptosis in human HCT116 cells assessed as viable cells at 1 uM after 12 hrs by annexin V-FITC/propidium iodide staining-based flow cytometry method (reference value: 86.0%); type: functional; conditions: HCT-116, 12 h, read-out: Activity
MCF-10A [7] = experiment: Induction of apoptosis in human MCF10A cells assessed as early apoptotic cells at 1 uM after 12 hrs by annexin V-FITC/propidium iodide staining-based flow cytometry method (reference value: 0.20%); type: cell-based; outline: as §1
MCF-10A [8] = experiment: Induction of apoptosis in human MCF10A cells assessed as necrotic cells at 1 uM after 12 hrs by annexin V-FITC/propidium iodide staining-based flow cytometry method (reference value: 0.57%); type: cell-based; outline: as §1
[9] = Induction of apoptosis in human MCF10A cells assessed as viable cells at 1 uM after 12 hrs by annexin V-FITC/propidium iodide staining-based flow cytometry method (reference value: 95.4%); type: cell-based, MCF-10A; conditions: read-out: Activity; outline: as §1
HCT-116 [10] = experiment: Induction of apoptosis in human HCT116 cells at 1 uM after 12 hrs by acridine orange/ethidium bromide staining-based fluorescence microscopic analysis; type: functional, cell-based
HCT-116 [11] = experiment: Induction of reactive oxygen species generation in human HCT116 cells assessed as increase in mitochondrial superoxide generation at 1 uM after 12 hrs by MitoSOX red dye-based fluorescence microscopic analysis; type: functional, cell-based
HCT-116 [12] = experiment: Induction of mitochondrial membrane depolarization in human HCT116 cells at 1 uM after 12 hrs by JC-1 staining based fluorescence microscopic analysis; type: functional, cell-based

Question: Which results are given for `CN[C@@H]1C[C@H]2O[C@@](C)([C@@H]1OC)n1c3ccccc3c3c4c(c5c6ccccc6n2c5c31)C(=O)NC4` [STAUROSPORINE]?
Answer: Activity (HCT-116 [1]): Dose-dependent effect; Activity (MCF-10A [2]): Dose-dependent effect; Activity (HCT-116 [3]): 25.6%; Activity (HCT-116 [4]): 8.4%; Activity (HCT-116 [5]): 3%; viability at 1 µM (HCT-116 [6]): 63.1%; Activity (MCF-10A [7]): 2.18%; Activity (MCF-10A [8]): 1.22%; viability at 12 h, 1 µM [9]: 85.6%; Activity (HCT-116 [10]): Active; Activity (HCT-116 [11]): Active; Activity (HCT-116 [12]): Active
